PGC1a acetyl up = compounds raising PGC1a acetylation signal, primary screen, PGC1a modulator project, cell-based, U2OS, AlphaScreen, signal-increasing mode. activation, % at 15.6 µM. 350,000 compounds, 0.21% hits. overnight. AID 651723, 2012;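 active = every replicate reaching activation of at least 50%, whatever the mean replicate activation; inconclusive = replicates that disagree or another doubt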;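 note: hits raise the AlphaScreen acetylation signal above neutral controls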
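System: Flag-PGC1a/GCN5 U2OS cells | Quantity: 7000 cells/well | Times: Overnight compound treatment, 37 °C | Measured by: AlphaScreen proximity luminescence, anti-acetyl-lysine antibody | Dosing: One concentration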
G6PC hep suppr = suppressors of forskolin-stimulated G6PC mRNA, dose response, PGC-1a acetylation activator project, cell-based, hepatocytes, RT-qPCR, cherry-picked samples; G6PC suppression (normalized activity, % of positive control; higher = more suppression), % at 26 µM; shares compounds with PGC1a acetyl up; 240 tested, under 10 active; primary mouse hepatocytes;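 active = dose curves showing G6PC suppression whose half-maximal dose is at most twice the top valid dose; inconclusive = flat curves with moderate negative activity, or unreliable fits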;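 note: G6PC expression relative to GAPDH housekeeping gene as delta delta Ct; 0% = median of neutral control wells and 100% = median of positive control wells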
Hep PCK1 suppr = suppression of PCK1 mRNA in primary hepatocytes, dose response, PGC-1a acetylation activator project, cell-based, primary mouse hepatocytes, RT-qPCR, cherry-pick; 230 tested, under 10 active; forskolin-stimulated; PCK1 expression decrease, unspecified at 26 µM; shares compounds with PGC1a acetyl up;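 active = compounds lowering PCK1 expression whose fitted half-maximal concentration is at most twice the top tested dose; inconclusive = flat fit with moderate opposite-direction effect, or poor fit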;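 note: values are delta delta Ct of PCK1 relative to GAPDH; higher delta delta Ct means lower PCK1 expression so positive values indicate hits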
Hep PGC-1a down = suppression of PGC-1a mRNA in primary hepatocytes, dose response, PGC-1a acetylation activator project, cell-based, primary mouse hepatocytes, RT-qPCR, cherry-pick; shares compounds with PGC1a acetyl up; PGC-1a mRNA qPCR, forskolin; top dose 26 µM; 240 tested, under 10 active; max activity (PGC-1a expression decrease), %;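 active = compound lowering PGC-1a expression with fitted half-maximal concentration at most twice its top tested dose; inconclusive = flat curve with moderate opposite-direction effect, or poor fit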;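 note: 0% = neutral control wells median and 100% = positive control wells median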
* = called active by the depositor; i = inactive; ? = inconclusive; nt = not tested or not shown; [ ] = remark or other dose. A selection follows.

SMILES	PGC1a acetyl up	G6PC hep suppr	Hep PCK1 suppr	Hep PGC-1a down
O=c1c2c(nc3c(-c4ccc(Cl)cc4)c[nH]n13)CCCC2	-41	nt	nt	nt
O=C(NC1CCCCC1)c1cccnc1C(=O)O	-51	40	13	69
O=C(CSc1nnc(-c2ccccc2)n1-c1ccc(Cl)cc1)N/N=C/c1ccccc1C(=O)O	-45	nt	nt	nt
CC(/C=C1\SC(=O)N(CCCC(=O)O)C1=O)=C\c1ccccc1	-43	nt	nt	nt
CCCN(CC)c1ncnc2[nH]ncc12	-44	nt	nt	nt
CC1(C)CC(=O)C=C(NCc2ccco2)C1	-40	nt	nt	nt
CC(C)CC#Cc1cnc2c(c1)C(=O)N([C@@H](C)CO)C[C@@H](C)[C@H](CN(C)C(=O)c1ccccc1)O2	-49	nt	nt	nt
CCOC(=O)c1sc2nc(C)nc(NCc3ccccc3OC)c2c1C	-63	101	149	129
O=C(CN1CCC(n2nnc3cc(C(F)(F)F)ccc32)CC1)NCc1cccs1	nt	14	22	52
COc1cc(-c2cnc3c(NC(C)=O)cc(-c4ccccc4CN(C)C)cn23)cc(OC)c1OC	?	505	84	55
CO[C@@H](C(=O)N(C)C[C@H]1OCc2ccccc2-c2c(n(C)c3ccccc23)C(=O)N([C@H](C)CO)C[C@H]1C)c1ccccc1	72*	8	32	79
C/C=C/c1ccc2c(c1)O[C@H](CN(C)C(=O)C1CC1)[C@H](C)CN([C@@H](C)CO)S2(=O)=O	-47	nt	nt	nt
C[C@@H]1CN([C@H](C)CO)S(=O)(=O)c2ccc(-c3cncnc3)cc2O[C@H]1CN(C)Cc1cccnc1	-50	nt	nt	nt
Cn1cccc1CC(=O)N/N=C/c1cc([N+](=O)[O-])ccc1Cl	-46	nt	nt	nt
COc1ccc(NC(=O)/C(Cl)=C(/Cl)S(=O)(=O)Cc2ccccc2)cn1	-64	nt	nt	nt
CCOC(=O)Cn1cnc2scc(-c3ccccc3)c2c1=O	-43	nt	nt	nt
COc1ccc(C(C)(O)c2nc(-c3ccc(S(C)(=O)=O)cc3)cs2)cc1 (configuration not stated)	?	-43	16	49
C=C1C(=O)[C@]23C[C@H]1CCC2[C@@]1(C)C(C[C@@H]3O)[C@](C)(C(=O)OC)CC[C@@H]1OC(C)=O (some centres not stated)	-103	nt	nt	nt
CCOC(=O)C1=C[C@@H](C(C)C)N(S(=O)(=O)c2ccc(C)cc2)[C@H]1c1ccc(C(F)(F)F)cc1	131*	-32	22	58
Cc1[nH]nc2ncc(C(=O)c3ccccc3O)cc12	-45	nt	nt	nt
CCOCCn1c(CN(Cc2ccccc2)Cc2ccccc2)nc2c1c(=O)n(C)c(=O)n2C	56*	nt	11	27
Cc1ccc(-c2ccc(C3[C@@H]4CN(C(=O)Nc5ccc(C(F)(F)F)cc5)C[C@H]3N4)cc2)cc1 (some centres not stated)	-70	nt	nt	nt
COc1ccc(CN2CCn3ncc(C(=O)Nc4ccccc4)c3C2=O)cc1	-129	88	39	53
Cc1ccc(S(=O)(=O)N[C@H]2C=C[C@@H](CC(=O)NCCN3CCCCC3)O[C@H]2CO)cc1	-105	nt	33	41
COc1ccccc1-c1ccc([C@@H]2[C@H](CO)N(C(C)=O)C23CN(C(C)=O)C3)cc1	-58	nt	nt	nt
SMILES	PGC1a acetyl up	G6PC hep suppr	Hep PCK1 suppr	Hep PGC-1a down
N#C/C(=C/c1ccc(OCc2ccc(C(=O)O)cc2)c(Br)c1)c1cccc(F)c1	-96	nt	nt	nt
O=C(Nc1nc2ccccc2[nH]1)c1ccc(Cl)c(S(=O)(=O)N2CCCC2)c1	-52	nt	nt	nt
Cc1cc(C(=O)NNS(=O)(=O)c2ccc(F)cc2)nn1C(C)(C)C	456*	nt	-0.84	10
COc1ccc(S(=O)(=O)N(C)CC(=O)Nc2cccc(C(C)=O)c2)cc1Cl	?	17	13	?
CO[C@H]1CN(C)C(=O)c2cc(NC(=O)NC(C)C)ccc2OC[C@H](C)N(Cc2ccc(-c3ccccn3)cc2)C[C@@H]1C	-62	nt	nt	nt
C[C@@H]1CN([C@@H](C)CO)C(=O)c2cccc(NC(=O)C3CCCCC3)c2O[C@@H]1CN(C)CC1CCCCC1	-44	nt	nt	nt
CCOc1ccc(C(C)=O)cc1N1C(=O)C2C3C=CC(C3=C(C)C)C2C1=O (configuration not stated)	-44	nt	nt	nt
CCOc1ccc(OCc2ccc(C(=O)NN=Cc3ccc[nH]3)cc2)cc1	-47	nt	nt	nt
Cc1cc(/C=C2\C(=N)N3N=C(C(C)C)SC3=NC2=O)c(C)n1Cc1ccccc1	-49	nt	nt	nt
CC1=C(C(=O)OCc2ccc3c(c2)OCO3)C(c2ccc(Cl)cc2)NC(=O)N1 (configuration not stated)	-43	nt	nt	nt
O=C1C=CCCN1C(=O)/C=C/c1ccccc1Cl	-73	nt	nt	nt
O=C(O)C1C2CC3OC(=O)C1C3C2 (configuration not stated)	-62	nt	nt	nt
CO[C@@H]1CN(C)C(=O)c2ccc(NC(=O)Nc3c(C)noc3C)cc2OC[C@H](C)N(CC2CC2)C[C@@H]1C	-101	nt	nt	nt
C[C@@H]1CN([C@@H](C)CO)C(=O)CCCn2nncc2CO[C@H]1CN(C)Cc1ccc(O)cc1	-45	nt	nt	nt
O=C(Nc1cnc2ccccc2c1)c1cccnc1	267*	nt	-15	-30
COc1cccc(S(=O)(=O)N[C@H]2CC[C@H](CC(=O)NCc3ccc(F)cc3)O[C@@H]2CO)c1	-55	nt	nt	nt
COc1ccc2c3c([nH]c2c1)[C@H](CO)N(C(=O)c1ccncc1)CC31CN(C(=O)c2ccncc2)C1	-53	nt	nt	nt
CC(=O)N(C)C[C@H]1Oc2ncc(C#CCc3ccccc3)cc2C(=O)N([C@@H](C)CO)C[C@H]1C	-52	nt	nt	nt
CCC(=O)NCc1c(C)c(C)n(Cc2ccccc2)c1-n1cccc1	-43	nt	nt	nt
COc1ccc(S(=O)(=O)N(C)C[C@@H]2Oc3ncc(-c4ccccc4)cc3C(=O)N([C@H](C)CO)C[C@@H]2C)cc1	-47	nt	nt	nt
O=C(CCSc1nnc(-c2ccc(O)cc2)o1)N1CCOCC1	-46	nt	nt	nt
CC1CCCCN1C(=O)CN(C)S(=O)(=O)c1cccc2nsnc12 (configuration not stated)	-42	nt	nt	nt
O=C(NCc1ccccc1)C1Cc2c(-c3ccc(Cl)cc3)ccnc2O1 (configuration not stated)	69*	214	-2.3	63
Cc1nc(N(CCO)C2CCCCC2)c2nnn(Cc3ccccc3)c2n1	-40	nt	nt	nt
COc1ccc2c3c([nH]c2c1)[C@@H](CO)N(C(=O)c1ccccc1)CC31CCN(S(=O)(=O)c2cccs2)CC1	-51	nt	nt	nt
SMILES	PGC1a acetyl up	G6PC hep suppr	Hep PCK1 suppr	Hep PGC-1a down
N#Cc1cccc(-c2ccc([C@@H]3[C@@H]4CN(S(=O)(=O)c5ccc(-c6ccccc6)cc5)C[C@H]3N4)cc2)c1	-93	nt	nt	nt
O=C(Nc1ccc(CN2CCOCC2)cc1)c1ccc(F)cc1	-54	nt	nt	nt
Cc1cc(N)c2cc(NC(=O)/C=C/c3ccccc3Cl)ccc2n1	-80	nt	nt	nt
COc1ccc(Cl)cc1NC(=O)NCC1CCN(C(=O)OC(C)(C)C)CC1	-50	nt	nt	nt
Cc1no[n+]([O-])c1COc1cccc(/C=N/Nc2nncn2N)c1	-50	nt	nt	nt
O=C(NN1c2ccccc2CCc2ccccc21)c1ccccc1Br	?	168	102	88
COc1ccccc1C#Cc1ccc([C@H]2[C@H](C#N)N(C(=O)C3CCCC3)[C@H]2CO)cc1	-65	nt	nt	nt
CO[C@@H]1CN(C)C(=O)c2cc(NC(C)=O)ccc2OC[C@H](C)N(C(=O)c2cccnc2)C[C@H]1C	-49	nt	nt	nt
CC1(Cc2ccc(Cl)cc2)C(=O)Nc2c(Cl)ccc(Cl)c21 (configuration not stated)	80*	-63	nt	?
CCNC(=S)NNC(=O)c1csc2ccccc12	-59	nt	nt	nt
C=C1CCN(c2ccc(C(=O)NCc3ccccc3)cc2[N+](=O)[O-])CC1	-44	nt	nt	nt
O=C(O)Cn1cc(C(=O)C(F)(F)F)c2ccccc21	-45	nt	nt	nt
COc1ccc2c(c1)C(C)=CC(C)(C)N2S(=O)(=O)c1ccc(Br)cc1	83*	nt	149	43

Screens from PubChem.
